Measurements gathered from unrelated publications.
CDK4 with cyclin D3: Cyclin-dependent kinase 4, with cyclin D3 (CDK4, Homo sapiens, UniProt P11802)
CDK4 with cyclin D1: Cyclin-dependent kinase 4, with cyclin D1 (CDK4, Homo sapiens, UniProt P11802)
CDK4: Cyclin-dependent kinase 4 (CDK4, Homo sapiens, UniProt P11802)

COc1ccc2[nH]c3c4[nH]c5ccc(OC)cc5c4c4c(c3c2c1)C(=O)NC4=O — remaining binding (CDK4 with cyclin D3; binding; 1 µM): 74%
C1=C/COCc2cc(ccc2OCCN2CCCC2)Nc2nccc(n2)-c2cccc(c2)COC/1 — remaining binding (CDK4 with cyclin D3; binding; 0.1 µM): 25%
CCCCC(=O)Nc1ccc(-c2ccc3ncn(CCC)c(=O)c3c2)cn1 — remaining binding (CDK4 with cyclin D1; binding; competition with immobilised ligand; 0.5 µM): 100%
Cc1ccc(NC(=O)c2ccnc(C(F)(F)F)c2)cc1-c1cc(OCCO)nc(N2CCOCC2)c1 — remaining binding (CDK4 with cyclin D3; binding; 1 µM): 100%
C=CC(=O)N1CCC([C@@H]2CCNc3c(C(N)=O)c(-c4ccc(Oc5ccccc5)cc4)nn32)CC1 — inhibition (CDK4 with cyclin D3; enzyme activity; inhibitor; 1 µM): 0%
CNS(=O)(=O)c1ccc(Nc2ncc(C(F)(F)F)c(N3CCC[C@](C)(O)C3)n2)c(C)c1 — remaining binding (CDK4; binding; competition with immobilised ligand; 1 µM): 71%
CC#CC(=O)N1CCC[C@H]1c1nc(-c2ccc(C(=O)Nc3ccccn3)cc2)c2c(N)nccn12 — inhibition (CDK4 with cyclin D3; enzyme activity; inhibitor; 1 µM): 0%
Cc1cc(O)c(-c2ccc([C@@H](C)CN(C)C)cc2)c2c1[nH]c(=O)c1sccc12 — inhibition (CDK4; enzyme activity; inhibitor; 0.1 µM): 4.95%
C[C@]1(O)CCCN(c2nc(Nc3ccc(S(=O)(=O)N[C@H]4CC[C@H](CN5CCN(c6ccc(C7CCC(=O)NC7=O)cc6F)CC5)CC4)cc3Cl)ncc2C(F)(F)F)C1 (stereo partly drawn) — remaining binding (CDK4; binding; competition with immobilised ligand; 1 µM): 93%
CN1CCN(C(=O)c2ccc(NC(=O)Nc3ccc(N(C)c4ccnc(Nc5ccc(CS(C)(=O)=O)cc5)n4)cc3)cc2)CC1 — remaining binding (CDK4 with cyclin D3; binding; 1 µM): 89%
C[C@]1(O)CCCN(c2nc(Nc3ccc(S(=O)(=O)N[C@H]4CC[C@H](CN5CCN(c6ccc(C7CCC(=O)NC7=O)cc6F)CC5)CC4)cc3F)ncc2C(F)(F)F)C1 (stereo partly drawn) — remaining binding (CDK4 with cyclin D1; binding; competition with immobilised ligand; 1 µM): 97%
CO[C@@H]1[C@H](N(C)C(=O)c2ccccc2)C[C@H]2O[C@]1(C)n1c3ccccc3c3c4c(c5c6ccccc6n2c5c31)C(=O)NC4 — inhibition (CDK4 with cyclin D3; enzyme activity; inhibitor; 1 µM): 2%
